In ChEMBL document CHEMBL1122137, “Antiinflammatory properties of 8-aryl-5-isopropyl-2H-1,3-dioxolo[4,5-g]quinazolin-6(5H)-ones and -thiones” (1982):

Columns and labels:
Assay type in all cases: functional
Rattus norvegicus [1] = assay: Inhibition of carrageenan edema in adrenalectomized rats was determined after peroral administration; conditions: po
In short: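 Carrageenin paw edema run as in intact rats, but male Wistar rats were bilaterally adrenalectomized under ether and allowed 7 days to recover. They drank 1.0% NaCl plus 2.5% dextrose and ate standard chow. Oral dosing in 0.5% CMC 1 h before subplantar 1% carrageenin. Plethysmographic swelling at 3 h, as percent of vehicle-treated controls.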

Rattus norvegicus [2] = assay: Inhibition of carrageenan edema in normal rats was determined after peroral administration; conditions: po
In short: (§1)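 Male Wistar rats (150–175 g) dosed orally, in mg/kg, as a suspension in 0.5% carboxymethylcellulose (1 mL/kg), 1 h before subplantar injection of 0.1 mL of 1% Type 402 carrageenin. Paw edema measured by electronic plethysmography at 3 h. Swelling (3 h minus 0 h) per rat; treated-group mean expressed as percent of vehicle-control mean.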

Rattus norvegicus [3] = assay: Inhibition of carrageenan edema in rats was determined after peroral administration of 100 mg/kg; conditions: route oral; in short: as §1
Rattus norvegicus [4] = organism: Rattus norvegicus; assay: Inhibition of the development of adjuvant-induced polyarthritis in rats was determined
Rattus norvegicus [5] = assay: Nonnarcotic analgesic effect was determined after peroral administration in rats; conditions: po, read-out: MED
Rattus norvegicus [6] = assay: Bronchoconstrictor effect of bradykinin was determined after intravenous administration in rats
Rattus norvegicus [7] = assay: Nonnarcotic analgesic effect was determined after peroral administration in rats.; conditions: po, read-out: MED
Rattus norvegicus [8] = assay: Bronchoconstrictor effect of bradykinin was determined after intravenous administration in rats.

Row | SMILES | ED50 (Rattus norvegicus [2]) [mg/kg] | ED50 (Rattus norvegicus [3]) [mg/kg] | ED50 (Rattus norvegicus [4]) [mg/kg] | inhibition in vivo at 100 mg/kg (Rattus norvegicus [3]) [%] | also measured
1 | CC(C)n1c(=O)nc(-c2cccc(F)c2)c2cc3c(cc21)OCO3 | 9 | 9 | 9 |  | ED50 (Rattus norvegicus [1]): 14 mg/kg; minimal effective dose (Rattus norvegicus [5]): 11 mg/kg; ED50 (Rattus norvegicus [6]): 50 µg/kg
2 | CC(C)n1c(=O)nc(-c2ccc(C(=O)O)cc2)c2cc3c(cc21)OCO3 |  |  |  | 33 | 
3 | CC(C)n1c(=O)nc(-c2ccccc2[N+](=O)[O-])c2cc3c(cc21)OCO3 |  | 39 |  |  | 
4 | Cc1ccccc1C1NC(=O)N(C(C)C)c2cc3c(cc21)OCO3 (stereo unspecified) |  | 50 |  |  | 
5 | CC(C)n1c(=S)nc(-c2ccc(F)cc2)c2cc3c(cc21)OCO3 |  |  |  | 49 | 
6 | COc1ccc2c(c1)c(CC(=O)O)c(C)n2C(=O)c1ccc(Cl)cc1 [INDOMETHACIN] | 5 | 5 | 0.1 |  | ED50 (Rattus norvegicus [1]): 6 mg/kg; minimal effective dose (Rattus norvegicus [7]): 4 mg/kg
7 | Cc1ccc2c(-c3ccccc3)nc(=O)n(C(C)C)c2c1 [PROQUAZONE] | 5 | 5 | 1 |  | ED50 (Rattus norvegicus [1]): 6 mg/kg; minimal effective dose (Rattus norvegicus [7]): 1 mg/kg
8 | CC(C)n1c(=S)nc(-c2cccc(F)c2)c2cc3c(cc21)OCO3 |  |  |  | 36 | 
9 | CC(C)n1c(=O)nc(-c2ccc3c(c2)OCO3)c2cc3c(cc21)OCO3 |  |  |  | 21 | 
10 | Cc1ccc(-c2nc(=O)n(C(C)C)c3cc4c(cc23)OCO4)cc1 |  |  |  | 22 | 
11 | CC(C)c1ccc(-c2nc(=S)n(C(C)C)c3cc4c(cc23)OCO4)cc1 |  |  |  | 10 | 
12 | CC(C)n1c(=S)nc(-c2ccccc2)c2cc3c(cc21)OCO3 | 7 | 7 | 6 |  | ED50 (Rattus norvegicus [8]): 47 µg/kg
13 | CCCCC1C(=O)N(c2ccccc2)N(c2ccccc2)C1=O [PHENYLBUTAZONE] | 25 | 25 | 5 |  | ED50 (Rattus norvegicus [1]): 30 mg/kg; minimal effective dose (Rattus norvegicus [7]): 9 mg/kg
14 | CC(C)n1c(=S)nc(-c2cccc([N+](=O)[O-])c2)c2cc3c(cc21)OCO3 |  |  |  | 0 | 
15 | CC(C)n1c(=O)nc(-c2ccc(Cl)c(Cl)c2)c2cc3c(cc21)OCO3 |  |  |  | 30 | 
16 | CC(C)n1c(=O)nc(-c2cccc([N+](=O)[O-])c2)c2cc3c(cc21)OCO3 |  |  |  | 28 | 
17 | CC(C)n1c(=O)nc(-c2ccc(F)cc2)c2cc3c(cc21)OCO3 | 8 | 8 | 6 |  | ED50 (Rattus norvegicus [8]): 170 µg/kg; ED50 (Rattus norvegicus [1]): 20 mg/kg; minimal effective dose (Rattus norvegicus [5]): 4 mg/kg
18 | CC(C)n1c(=O)nc(-c2ccccc2)c2cc3c(cc21)OCO3 | 8 | 7 | 3 |  | ED50 (Rattus norvegicus [8]): 12 µg/kg; ED50 (Rattus norvegicus [1]): 9 mg/kg; minimal effective dose (Rattus norvegicus [5]): 50 mg/kg
19 | CC(C)n1c(=O)nc(-c2ccc(OCc3ccccc3)cc2)c2cc3c(cc21)OCO3 |  |  |  | 17 | 
20 | COc1cccc(-c2nc(=O)n(C(C)C)c3cc4c(cc23)OCO4)c1 |  |  |  | 12 | 
21 | Cc1ccccc1-c1nc(=O)n(C(C)C)c2cc3c(cc12)OCO3 |  | 65 |  |  | 
